Compound activity (PubChem)
MrgX1 agonist: human MrgX1 receptor agonism, primary screen | Q96LB2 | MrgX1-HEK293 cells, Fluo-4 calcium fluorescence, agonist mode; stronger effect = higher value | B-score at 10 µM | 0.44% of 310,000 active | AID 588627;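 active = calcium response B-score plate-corrected fluorescence ratio at least 3 library SD, with starting fluorescence B-score inside 5 SD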
Target sequence (Q96LB2 whole entry, looked up): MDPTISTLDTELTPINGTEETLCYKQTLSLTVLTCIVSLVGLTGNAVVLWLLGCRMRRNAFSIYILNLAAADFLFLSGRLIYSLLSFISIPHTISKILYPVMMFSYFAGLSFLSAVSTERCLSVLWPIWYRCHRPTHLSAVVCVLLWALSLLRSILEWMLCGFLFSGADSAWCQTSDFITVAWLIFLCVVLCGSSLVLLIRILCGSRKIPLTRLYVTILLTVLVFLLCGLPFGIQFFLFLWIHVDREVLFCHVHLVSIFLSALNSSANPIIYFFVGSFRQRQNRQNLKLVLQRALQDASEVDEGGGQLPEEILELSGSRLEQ
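Assay system: MrgX1-expressing HEK293 cells / Amount: fifteen thousand cells per well / Doses: test compound in the initial addition of three / Timing: cells plated overnight, dye loaded 0.5 h 37 °C, 0.5 h room temperature / Technique: kinetic calcium dye fluorescence, Fluo-4 NW / Control set: positive and negative controls per plate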
MrgX1 PAM: human MrgX1 positive allosteric modulation, primary screen. Q96LB2. MrgX1-HEK293, Fluo-4 calcium flux, FDSS; stronger effect = higher value. B-score at 10 µM. 0.63% of 310,000 active;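 active = plate-corrected calcium response at least 3 library SD above typical, normal starting fluorescence, not activating the receptor alone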;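 note: compound read alongside a low EC10 to EC30 dose of BAM8-22 agonist; peak minus trough fluorescence over baseline measured at the second addition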
MrgX1 antagonist: blocks BAM8-22 activation of human MrgX1 receptor. 1.3% of 310,000 active. MRGX1-HEK293 calcium flux, Fluo-4, BAM8-22 antagonism; stronger effect = lower value. B-score at 10 µM. Q96LB2. AID 588676;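 active = calcium-response B-score plate-corrected more than 3 library SD below zero, starting fluorescence within 5 deviations, no agonist response on first addition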;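 note: peak minus trough fluorescence over baseline after final BAM8-22 challenge near maximal dose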
RGS4 inh: inhibitors of human RGS4; B-score at 10 µM; HEK293 M3R/RGS4 inducible, Fluo-4 calcium flux; stronger effect = higher value; triggered by carbachol at its EC20; P49798; 0.45% of 310,000 active;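 active = B-score, a plate-corrected calcium signal, over three deviations above library mean, with baseline fluorescence within five deviations of library mean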;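 note: RGS4 expression induced by doxycycline in cells with stable M3 receptor; B-score is computed from the integrated fluorescence ratio over baseline after carbachol; higher B-score means a larger calcium signal and so more RGS4 inhibition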
Target sequence (P49798 whole entry, looked up): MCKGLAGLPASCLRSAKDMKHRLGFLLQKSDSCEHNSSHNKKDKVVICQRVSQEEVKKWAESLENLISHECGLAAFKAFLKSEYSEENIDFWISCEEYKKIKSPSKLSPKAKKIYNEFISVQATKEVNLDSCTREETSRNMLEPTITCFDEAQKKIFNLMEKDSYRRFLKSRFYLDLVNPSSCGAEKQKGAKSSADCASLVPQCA
RGS4 pot: potentiators or activators of RGS4 | 0.92% of 310,000 active | AID 463111 | B-score at 10 µM | HEK293 M3R/inducible RGS4, carbachol calcium flux Fluo4; stronger effect = lower value;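 active = B-score of the integrated calcium signal more than 4 SD below the library mean, with starting fluorescence not abnormally high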;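 note: negative B-score means reduced calcium response which marks RGS4 activation or potentiation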
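Assay system: HEK293 FlpIn-TREx cells, stable M3R, doxycycline-inducible RGS4 / Probe or stimulus: carbachol, ECmax concentration / Times: overnight RGS4 induction, 30 min dye load 37 °C, 20 min compound RT / Signal: kinetic calcium fluorescence imaging with Fluo4-AM dye, 2 µM / Measure: Agonist-evoked peak-minus-minimum fluorescence over baseline, integrated ratio, B score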
RGS4 inh valid: validation of RGS4 inhibitors; shares compounds with RGS4 inh; HEK293 M3R/RGS4, carbachol calcium Fluo-4 fluorescence; carbachol added at its EC20; 0 = buffer wells, 100 = carbachol control; calcium response, % at 10 µM; 65% of 1,700 active;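 active = duplicate-averaged calcium response above the buffer-only control mean plus 5 SD of those controls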;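 note: integrated fluorescence ratio F max minus min over baseline F0; higher response in RGS4-induced cells means RGS4 inhibition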
RGS4 uninduced: counter-screen for RGS4 inhibitors: effect in non-induced cells; 20% of 1,900 active; HEK293 M3R non-induced, carbachol calcium Fluo-4; submaximal (EC20) carbachol stimulus; buffer wells 0%, carbachol control wells 100%; shares compounds with RGS4 inh; activity (percent), % at 10 µM; call rule not given here;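 note: RGS4 induction absent so cells express M3R without RGS4; higher means more calcium signal and flags a non-specific hit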
RGS4 inh ctr2: second counter-screen for RGS4 inhibitors: non-induced cells without carbachol | shares compounds with RGS4 inh | HEK293 M3R/RGS4 non-induced, Fluo-4 calcium, no carbachol; normalised: buffer wells 0%, carbachol wells 100% | calcium response (agonist-mode artifact), % at 10 µM | 22% of 1,900 active | AID 493001;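 active = duplicate-averaged calcium rise in uninduced cells above buffer wells' mean plus 5 SD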
The depositor's hits bear a star; i = inactive; / = no result given. Compounds with a hit are over-represented: about 3.5% of the library has one in this group of screens.

SMILES	MrgX1 agonist	MrgX1 PAM	MrgX1 antagonist	RGS4 inh	RGS4 pot	RGS4 inh valid	RGS4 uninduced	RGS4 inh ctr2
Cc1ccc(C(C(=O)NC2CCCCC2)N2CCCC2)cc1 (centres undefined)	i	i	i	i	i	/	/	/
NC(=S)N/N=C/c1ccc(-n2nncc2-c2ccc(Cl)cc2)cc1	i	i	i	39*	i	23%*	64%*	i
Cc1ccc2cc(CN(Cc3ccc4c(c3)OCO4)Cc3nnnn3Cc3ccco3)c(=O)[nH]c2c1	i	i	i	i	i	i	i	8.5%*
O=C1Nc2ccc(Br)cc2/C1=C/C(=O)c1ccc2c(c1)OCO2	i	i	-5*	6.1*	i	i	41%*	i
CC(=O)Nc1ccc(S(=O)(=O)Nc2nc3ccccc3nc2Nc2ccc3ccccc3c2)cc1	i	i	i	i	i	/	/	/
Cc1ccc(C)c(NC(=O)C2CCCN(S(=O)(=O)c3c(C)nn(C)c3C)C2)c1 (centres undefined)	i	i	i	i	i	/	/	/
Cc1ccc(C)c(N(Cc2cc3ccc(C)cc3[nH]c2=O)C(=O)c2ccco2)c1	i	i	i	i	i	i	i	i
COc1ccc(-c2c(-c3ccc(O)cc3O)n[nH]c2C(F)(F)F)cc1	i	i	i	10*	i	35%*	35%*	20%*
CCOc1ccc(C(=O)CC(Sc2ccc(C)cc2)C(=O)O)cc1 (centres undefined)	i	i	i	i	i	i	i	i
CCc1nnc(NC(=O)c2cc(-c3ccncc3)nc3ccccc23)s1	i	i	i	4.9*	i	18%*	i	i
CCC(CC)C(=O)Nc1nnc(S(=O)(=O)Nc2ccc(OC)cc2)s1	i	i	i	i	i	/	/	/
O=C(/C=C/c1cccc(F)c1)Nc1ccc(S(=O)(=O)Nc2ncccn2)cc1	i	i	i	5.1*	i	7.0%*	i	i
O=c1sc(Nc2ccccc2)nc2ccccc12	i	i	i	i	i	/	/	/
CC(C)C(=O)N1CCN(c2nc(-c3ccc(Cl)cc3)cs2)CC1	i	i	i	5.5*	i	18%*	i	i
CC(C)Sc1cc(N2CCCC2)nc(-c2ccccc2)n1	i	i	i	6.2*	i	23%*	51%*	i
O=C(CCCN1CCOCC1)c1ccc2c(c1)OCCO2	i	i	i	i	i	i	i	i
CCOc1cccc(-c2c(C(=O)N/N=C/c3ccc(C)s3)nnn2-c2nonc2N)c1	i	i	i	i	i	/	i	i
COc1ccc(-c2csc(Nc3ccc(S(=O)(=O)Nc4cc(C)on4)cc3)n2)cc1C	i	i	i	13*	i	i	46%*	i
COc1ccc(/C=C/C(=O)NC(=S)NNC(=O)Cc2cccs2)cc1OC	i	i	i	i	i	/	/	/
CC(C)N1CCN(Cc2ccc(-c3ccccc3)cc2)CC1CCO (centres undefined)	i	i	i	i	i	/	/	/
CC(C)(C)c1cc(C(=S)N2CCCC2)cc(C(C)(C)C)c1O	i	i	i	i	i	/	/	/
CC1(C)OC(=O)C(=CNCCc2ccc(O)cc2)C(=O)O1	i	i	i	5.7*	i	i	i	i
COc1ccccc1C1c2ccc3ccccc3c2Oc2ncn(CCCO)c(=N)c21 (centres undefined)	i	i	i	i	i	/	/	/
CCC1(C)Cc2ccccc2-c2nc(NCCCO)[nH]c(=O)c21 (centres undefined)	i	i	i	i	i	/	39%*	i
COCCCNC(=S)N(CCCO)Cc1cc2cc3c(cc2[nH]c1=O)OCCO3	i	i	i	i	i	/	i	i
SMILES	MrgX1 agonist	MrgX1 PAM	MrgX1 antagonist	RGS4 inh	RGS4 pot	RGS4 inh valid	RGS4 uninduced	RGS4 inh ctr2
Cc1c(Cl)cccc1NS(=O)(=O)c1cccc2nsnc12	i	i	i	i	i	/	/	/
Oc1c(Br)cc(Cl)cc1C=Nc1ccc(N2CCOCC2)cc1	i	i	i	i	i	/	i	26%*
O=C(CCSc1ccc(Cl)cc1)Nc1cccnc1	i	i	i	i	i	/	/	/
N#CCCn1c(O)c(N=NC(=O)CNC(=O)c2cccs2)c2ccccc21	i	i	i	i	i	/	/	/
Nc1cccn2c(-c3ccc(Cl)c(Cl)c3)cnc12	i	i	i	12*	i	7.5%*	i	i
COc1ccc(-c2csc(Nc3ccc(S(=O)(=O)Nc4cc(OC)nc(OC)n4)cc3)n2)cc1	i	i	i	5.7*	i	18%*	i	i
Cc1ccc(NCC(=O)N/N=C/c2cccc(Oc3ccccc3)c2)cc1	i	i	i	13*	i	20%*	i	i
Cc1ccc(CNC(=O)c2nnn(CC(=O)Nc3cccc(C)c3C)c2N)cc1	i	i	i	i	i	/	/	/
COc1cc2c(cc1OC)-c1cc(Nc3ccc(N(C)C)cc3)nc(=O)n1CC2	i	i	i	5.6*	i	7.0%*	36%*	i
CCCSCCCNC(=O)c1ccccc1NC(=O)C1=CSCCO1	i	i	i	i	i	/	/	/
O=C(c1cc2cc(Br)ccc2s1)N1CCOCC1	i	i	i	i	i	/	/	/
O=C(O)c1ccccc1N/N=C/C1=C(N2CCOCC2)C(=C\c2ccccc2)/CC1	39*	i	i	8.2*	i	30%*	i	140%*
CCOC(=O)C1C(=O)CC(C)(O)C(C(=O)OCC)C1c1ccc([N+](=O)[O-])cc1 (centres undefined)	i	i	i	i	i	/	/	/
COc1ccc(C(C[N+](=O)[O-])c2c(-c3ccccc3)cc3ccccn23)cc1 (centres undefined)	i	i	i	15*	i	12%*	i	i
Nc1c(C(=O)c2ccccc2)sc2c1c(=O)[nH]c(=O)n2-c1ccccc1	i	i	i	i	i	/	38%*	i
COC(=O)Cc1[nH]nc2c1C1(C(=O)N(Cc3ccc(Cl)cc3)c3ccccc31)C(C#N)=C(N)O2 (centres undefined)	i	i	i	5.1*	i	6.5%*	i	i
